The subject of data set [1] is MDR1. The data set is described as follows: Efflux ratio of permeability from basolateral to apical side over apical to basolateral side in MDCK1 cells expressing MDR1. Format: ADME, cell-based, Canis lupus familiaris. As to conditions: dog, MDCK-MDR1. Summed up: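 MDCKI-MDR1 cells (MDCK epithelial line transfected with MDR1/P-gp; from the NIH). Permeability measured as a rate in 10−6 cm/s in both directions; value is the BA/AB ratio.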

Data set [2] is described as follows: Intrinsic clearance in human liver microsomes. Format: ADME, microsome. Particulars: read-out: CLH.
Data set [3] concerns the target T1, Muscarinic acetylcholine receptor M1 (Homo sapiens, UniProt P11229).
T1 sequence (P11229 whole entry): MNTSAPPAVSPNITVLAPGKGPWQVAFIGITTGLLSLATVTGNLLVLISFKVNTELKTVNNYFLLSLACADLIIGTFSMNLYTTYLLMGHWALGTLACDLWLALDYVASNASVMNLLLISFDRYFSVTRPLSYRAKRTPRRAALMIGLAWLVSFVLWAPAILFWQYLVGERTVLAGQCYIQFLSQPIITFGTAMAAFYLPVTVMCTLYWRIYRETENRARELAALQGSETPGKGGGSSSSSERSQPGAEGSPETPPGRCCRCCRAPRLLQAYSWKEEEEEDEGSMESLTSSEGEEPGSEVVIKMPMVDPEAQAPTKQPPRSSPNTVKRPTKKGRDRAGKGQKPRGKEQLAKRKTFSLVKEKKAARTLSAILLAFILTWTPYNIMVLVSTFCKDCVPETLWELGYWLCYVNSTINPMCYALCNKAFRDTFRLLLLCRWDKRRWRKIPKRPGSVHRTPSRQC
Put plainly: Positive allosteric modulation of human muscarinic acetylcholine receptor M1 expressed in CHO cells assessed as increase in acetylcholine-induced calcium mobilization preincubated for 10 mins followed by acetylcholine addition by Fluo-8-AM dye based FLIPR assay. Format: ADME, cell-based. A digest of the protocol: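 M1 potentiation (PAM) format: calcium mobilization read on a FLIPR plate reader with an EC20 concentration of ACh present. EC50 is the geometric mean of at least three experiments.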

The target in data set [4] is Cytochrome P450 3A4 (Homo sapiens, UniProt P08684). The data set is described as follows: Time dependent inhibition of CYP3A4 (unknown origin) by high throughput assay relative to 2-((3R,4S)-3-Hydroxytetrahydro-2H-pyran-4-yl)-5-methyl-6-(4-(oxazol-4-yl)benzyl)isoindolin-1-one. Format: ADME.
Data set [5] relates to Mus musculus. The data set is described as follows: In vivo agonist activity at muscarinic acetylcholine receptor M1 in C57BL/6 mouse assessed as unbound brain concentration required to show 2 fold increase in IP1 accumulation in striatum at 1 to 10 mg/kg, sc measured after 2 hrs. Format: organism-based. A digest of the protocol: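 Cb,u giving a 2-fold rise in striatal IP1 in C57BL/6 mice, estimated by interpolation of individual-mouse IP1 versus free brain exposure data.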

Data set [6] in a line: Ratio of unbound AUC in rat brain to plasma at 45 mg/kg, po administered as single dose. In kind it is ADME, organism-based. Summed up:
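Rats, 3 per sex, received a single oral 45 mg/kg dose as a nanosuspension in 1.25% w/v hydroxypropyl cellulose SL with 0.05% docusate sodium in purified water. The brain/plasma ratio is the AUC ratio of unbound drug in brain to unbound drug in plasma. It was used to estimate unbound brain levels from measured unbound plasma Cmax.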

A short description of data set [7]: Ratio of unbound Cmax in rat brain assessed as convulsions at 45 mg/kg, po administered as single dose to unbound brain concentration for agonist activity at muscarinic acetylcholine receptor M1 in C57BL/6 mouse assessed as required to show 2 fold increase in IP1 accumulation in striatum at 1 to 10 mg/kg, sc. Format: organism-based.
The subject of data set [8] is Rattus norvegicus. Put plainly: Toxicity in rat assessed as unbound Cmax in plasma required to show convulsions at 45 mg/kg, po administered as single dose. Format: organism-based. Particulars: in vivo.
The target in data set [9] is T1, Muscarinic acetylcholine receptor M1. The data set is described as follows: Agonist activity at human muscarinic acetylcholine receptor M1 expressed in CHO cells assessed as increase in calcium mobilization incubated for 10 mins by Fluo-8-AM dye based FLIPR assay. In kind it is cell-based. Summed up: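 M1 FLIPR calcium mobilization run in agonist mode (compound added without the EC20 ACh used in PAM mode). Top concentration 10 μM. EC50 values are geometric means of at least three experiments.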

The subject of data set [10] is Rattus norvegicus. The data set is described as follows: Toxicity in rat assessed as unbound Cmax in brain required to show convulsions at 45 mg/kg, po administered as single dose. Format: organism-based. As to conditions: in vivo.
For data set [11], the target named is T1, Muscarinic acetylcholine receptor M1. Put plainly: Agonist activity at human muscarinic acetylcholine receptor M1 expressed in CHO cells assessed as increase in calcium mobilization at 13 uM incubated for 10 mins by Fluo-8-AM dye based FLIPR assay relative to control. Format: cell-based. As to conditions: read-out: %max.
The target is the same in data set [12]. Put plainly: Displacement of [3H]PT-1284 human muscarinic acetylcholine receptor M1 expressed in CHO cell membranes after 90 mins scintillation counting method.
Data set [13] can be described thus: Ratio of unbound Cmax in dog brain assessed as convulsions at 15 mg/kg, po administered as single dose to unbound brain concentration for agonist activity at muscarinic acetylcholine receptor M1 in C57BL/6 mouse assessed as required to show 2 fold increase in IP1 accumulation in striatum at 1 to 10 mg/kg, sc. In kind it is organism-based.
For data set [14], the system named is Canis familiaris. Put plainly: Toxicity in dog assessed as unbound Cmax in brain required to show convulsions at 15 mg/kg, po administered as single dose using spray dried dispersion formulation. In kind it is organism-based, Canis lupus familiaris. As to conditions: in vivo.
Data set [15] concerns Canis familiaris. Put plainly: Toxicity in dog assessed as unbound Cmax in plasma required to show convulsions at 15 mg/kg, po administered as single dose using spray dried dispersion formulation. As to conditions: in vivo. In kind it is organism-based, Canis lupus familiaris.

Data on 13 compounds can be found in ChEMBL document CHEMBL4017487, “Design and Synthesis of γ- and δ-Lactam M1 Positive Allosteric Modulators (PAMs): Convulsion and Cholinergic Toxicity of an M1-Selective PAM with Weak Agonist Activity” (J Med Chem, 2017).

Cytochrome P450 3A4, sequence (P08684 whole entry): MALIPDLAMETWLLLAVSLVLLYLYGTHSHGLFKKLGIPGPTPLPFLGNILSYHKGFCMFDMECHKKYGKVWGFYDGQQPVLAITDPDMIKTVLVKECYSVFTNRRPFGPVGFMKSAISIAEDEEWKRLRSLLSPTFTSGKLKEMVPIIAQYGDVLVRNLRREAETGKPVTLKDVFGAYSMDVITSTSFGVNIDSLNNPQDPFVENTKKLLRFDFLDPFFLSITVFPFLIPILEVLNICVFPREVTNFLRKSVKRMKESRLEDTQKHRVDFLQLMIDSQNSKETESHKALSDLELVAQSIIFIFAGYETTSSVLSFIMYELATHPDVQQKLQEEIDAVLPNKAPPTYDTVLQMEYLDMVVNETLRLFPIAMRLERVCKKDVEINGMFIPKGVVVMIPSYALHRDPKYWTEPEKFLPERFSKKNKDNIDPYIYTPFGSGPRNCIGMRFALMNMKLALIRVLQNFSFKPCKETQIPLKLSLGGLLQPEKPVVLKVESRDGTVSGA

For the compound `Cc1cc2c(cc1Cc1ccc(-c3cnn(C)c3)cc1)C(=O)N([C@H]1CCOC[C@@H]1O)C2`, the efflux ratio in [1] came to 7.6. For the same compound, in [2], the CLint scaled is 15 mL/min/kg. The EC50 in data set [3] was found to be 27 nM.

Regarding `Cc1cc2c(cc1Cc1ccc(-n3cccn3)cc1)C(=O)N([C@H]1CCOC[C@@H]1O)C2`, the efflux ratio in data set [1] was 18. Besides, the CLint scaled in [2] is less than 8 mL/min/kg. Further, in data set [3], the EC50 was 36 nM.

As to `Cc1cc2c(cc1Cc1ccc(-c3cocn3)cc1)C(=O)N([C@H]1CCOC[C@@H]1O)CC2`, the “fold change (FC)” value in data set [4] worked out at 6. Besides, in [1], the efflux ratio is 2.7. Also, the CLint scaled in [2] was determined as 13 mL/min/kg. Moreover, the EC50 in data set [3] worked out at 26 nM.

For the compound `Cc1cc2c(cc1Cc1ccc(-n3cccn3)cc1)C(=O)N([C@H]1CCOC[C@@H]1O)CC2`, the efflux ratio in data set [1] worked out at 11. The CLint scaled in data set [2] was found to be 15 mL/min/kg. Besides, the EC50 in data set [3] came out at 18 nM.

For the compound `Cn1ccc(-c2ccc(Cn3cc(C(=O)N[C@H]4CCOC[C@@H]4O)c4ncccc43)cc2)n1`, in [5], the “Drug uptake(free)” value worked out at 32 nM.

Regarding `Cc1cc2c(cc1Cc1ccc(-n3ccnc3)cc1)C(=O)N([C@H]1CCOC[C@@H]1O)C2`, the efflux ratio in data set [1] was 53. For the same compound, the CLint scaled in [2] was less than 8 mL/min/kg. In addition, the EC50 in data set [3] was determined as 68 nM.

Turning to `Cc1cn(-c2ccc(Cc3cc4c(cc3C)CN([C@H]3CCOC[C@@H]3O)C4=O)cc2)cn1`, the efflux ratio in data set [1] came to 63. For the same compound, the CLint scaled in data set [2] was found to be 30 mL/min/kg. For the same compound, in [3], the EC50 worked out at 45 nM.

With `Cc1cc2c(cc1Cc1ccc(-c3cscn3)cc1)C(=O)N([C@H]1CCOC[C@@H]1O)CC2`, the efflux ratio in data set [1] was found to be 12. Further, the CLint scaled in data set [2] came out at 25 mL/min/kg. Further, the EC50 in data set [3] is 7 nM.

Consider `Cc1ccc(Cc2cc3c(=O)n([C@H]4CCCC[C@@H]4O)cnc3c3ccccc23)cn1` [MK-7622], for which the Kp uu in [6] turned out to be 0.24. Besides, in data set [7], the selectivity ratio is 33. For the same compound, the results for the fCmax in data set [8] and in data set [10] were 550 nM and 130 nM, respectively. Besides, the “Drug uptake(free)” value in data set [5] amounted to 4 nM. For the same compound, the EC50 in [9] was more than 2000 nM; in data set [3], 63 nM. Further, the Emax at 13 µM in data set [11] is 62%. This compound had an inhibition constant Ki in data set [12] of 8 nM.

In the case of `Cc1cc2c(cc1Cc1ccc(-c3cscn3)cc1)C(=O)N([C@H]1CCOC[C@@H]1O)C2`, in data set [1], the efflux ratio amounted to 11. In addition, in data set [2], the CLint scaled is 10 mL/min/kg. In addition, the EC50 in data set [3] came to 24 nM.

Regarding `Cc1cnc(C(=O)N[C@H]2CCOC[C@@H]2O)cc1Cc1ccc(-c2cscn2)cc1`, the figures for the selectivity ratio in [13] and in [7] were 20 and more than 29, respectively. The fCmax was 290 nM in [14] and 950 nM in data set [15]. The “Drug uptake(free)” value in data set [5] stood at 14 nM. Further, the EC50 in data set [9] was more than 4000 nM. In [11], the Emax at 13 µM is 34%. The affinity in data set [12] corresponds to a Ki of 19 nM.

For `Cc1nc(-c2ccc(Cc3cc4c(cc3C)CCN([C@H]3CCOC[C@@H]3O)C4=O)cc2)co1`, the efflux ratio in data set [1] was determined as 14. In data set [2], the CLint scaled came to 21 mL/min/kg. In data set [3], the EC50 is 23 nM.

For the compound `Cc1nc(-c2ccc(Cc3cc4c(cc3C)CN([C@H]3CCOC[C@@H]3O)C4=O)cc2)co1`, in data set [1], the efflux ratio worked out at 11. In addition, the CLint scaled in data set [2] was 13 mL/min/kg. For the same compound, the EC50 in data set [3] amounted to 50 nM.
